From ChEMBL document CHEMBL1136288, “A catch-and-release strategy for the combinatorial synthesis of 4-acylamino-1,3-thiazoles as potential CDK5 inhibitors” (Bioorg Med Chem Lett, 2003)

Key:
[1] = target: T1, Cyclin-dependent kinase 5/CDK5 activator 1 (Homo sapiens, UniProt Q00535); experiment: Ability to inhibit Cyclin-dependent kinase 5-p35.; type: protein-complex assay
In short: (§1)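 CDK5/GST-p25 was at 0.5 nM and CDK2/GST-cyclin A at 4 nM. Incubated 30 min at 37 °C, stopped with streptavidin SPA beads/EDTA, and counted. IC50 came from a sigmoidal dose-response fit, averaged when repeated.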

[2] = target: Cyclin-dependent kinase 2/cyclin A (Homo sapiens, UniProt P24941); experiment: Ability to inhibit cyclin-dependent kinase 2-cyclin A.; type: protein-complex assay; in short: as §1
[3] = target: T2, Cyclin-dependent kinase 5/CDK5 activator 1 (Homo sapiens) (UniProt Q00535+Q15078); experiment: Inhibition of Cyclin-dependent kinase 5-p35nck5a; type: protein-complex assay; conditions: concentration not given here; in short: as §1
[4] = target: T2, Cyclin-dependent kinase 5/CDK5 activator 1 (Homo sapiens); experiment: Inhibition of Cyclin-dependent kinase 5-p35nck5a at 20 uM; type: protein-complex assay
[5] = Specificity for CDK5 over Cyclin-dependent kinase 2-cyclin A
[6] = target: T1, Cyclin-dependent kinase 5/CDK5 activator 1; experiment: Inhibition of Tau Protein Kinase II (TPK II); type: protein-complex assay; in short: as §1

T2 sequence (Q00535 whole entry): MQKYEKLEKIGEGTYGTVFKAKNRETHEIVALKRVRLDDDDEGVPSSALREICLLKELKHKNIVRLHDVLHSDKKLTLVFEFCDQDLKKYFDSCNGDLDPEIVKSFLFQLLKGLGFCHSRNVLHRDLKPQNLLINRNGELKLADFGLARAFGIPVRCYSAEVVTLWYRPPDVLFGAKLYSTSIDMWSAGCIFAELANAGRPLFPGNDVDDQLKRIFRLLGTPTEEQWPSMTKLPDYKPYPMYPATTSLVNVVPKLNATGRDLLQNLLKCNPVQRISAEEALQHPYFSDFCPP
T2 sequence (Q15078 99-307 partner limits assumed): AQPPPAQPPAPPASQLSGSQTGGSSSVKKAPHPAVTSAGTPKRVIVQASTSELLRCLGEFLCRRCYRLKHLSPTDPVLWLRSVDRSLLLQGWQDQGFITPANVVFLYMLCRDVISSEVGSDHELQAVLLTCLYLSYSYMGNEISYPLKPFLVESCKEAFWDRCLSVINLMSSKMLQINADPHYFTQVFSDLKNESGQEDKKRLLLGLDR
T1 sequence (Q00535 whole entry): as the sequence (Q00535 whole entry) above
T1 sequence (Q15078 whole entry, further chain): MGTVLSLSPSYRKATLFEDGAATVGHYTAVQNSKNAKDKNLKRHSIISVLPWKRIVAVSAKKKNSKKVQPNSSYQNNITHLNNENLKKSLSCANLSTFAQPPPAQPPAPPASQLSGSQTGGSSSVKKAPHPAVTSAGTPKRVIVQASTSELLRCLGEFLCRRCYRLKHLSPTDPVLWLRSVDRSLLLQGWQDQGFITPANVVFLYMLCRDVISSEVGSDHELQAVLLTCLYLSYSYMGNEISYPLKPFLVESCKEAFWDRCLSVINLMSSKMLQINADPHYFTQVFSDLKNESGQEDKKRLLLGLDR

Row | SMILES | IC50 [1] | IC50 [2] | further results
1 | CONC(=O)Nc1csc(Cc2c(Cl)cccc2Cl)n1 | 9 µM | > 100 µM | 
2 | COc1ccc(OCc2nc(NC(=O)NN3CCOCC3)cs2)cc1 | 30 µM | 20 µM | 
3 | O=C(Nc1csc(Cc2c(Cl)cccc2Cl)n1)NN(Cc1ccccc1)Cc1ccccc1 | > 100 µM |  | 
4 | O=C(Nc1csc(Cc2ccccc2)n1)NN1CCOCC1 | 55 µM | > 100 µM | 
5 | CNNC(=O)Nc1csc(Cc2c(Cl)cccc2Cl)n1 | > 100 µM |  | 
6 | O=C(Nc1csc(Cc2c(Cl)cccc2Cl)n1)NN1CCCCC1 | 6 µM | 30 µM | 
7 | CC(C)(C)ONC(=O)Nc1csc(Cc2c(Cl)cccc2Cl)n1 | 1 µM | 15 µM | 
8 | CS(=O)(=O)Cc1nc(NC(=O)NN2CCOCC2)cs1 |  |  | inhibition [3]: 35%
9 | O=C(NOCc1ccccc1)Nc1csc(Cc2c(Cl)cccc2Cl)n1 |  |  | inhibition [4]: 40%
10 | O=C(NOc1ccccc1)Nc1csc(Cc2ccccc2)n1 | 20 µM | > 100 µM | 
11 | O=C(Nc1csc(-c2ccccc2)n1)NN1CCOCC1 | 9 µM | 6 µM | 
12 | O=C(Nc1csc(Cc2ccc(Br)cc2)n1)NN1CCOCC1 |  |  | inhibition [3]: 26%
13 | O=C(NOc1ccccc1)Nc1csc(-c2ccccc2)n1 | 8 µM | 35 µM | 
14 | CN(C)NC(=O)Nc1csc(Cc2c(Cl)cccc2Cl)n1 | 4 µM | 10 µM | 
15 | O=C(NOc1ccccc1)Nc1csc(Cc2c(Cl)cccc2Cl)n1 | 0.9 µM | > 100 µM | 
16 | O=C(Nc1csc(Cc2c(Cl)cccc2Cl)n1)NN1CCOCC1 | 1 µM | 10 µM | IC50 [5]: 10 µM; Ki [6]: 0.5 µM
17 | O=C(Nc1csc(Cc2ccccc2Cl)n1)NN1CCOCC1 |  |  | inhibition [3]: 30%
18 | CCONC(=O)Nc1csc(Cc2c(Cl)cccc2Cl)n1 | 5 µM | 20 µM | 
19 | O=C(NOCc1c(F)c(F)c(F)c(F)c1F)Nc1csc(Cc2c(Cl)cccc2Cl)n1 | > 100 µM |  | 
20 | C=CCONC(=O)Nc1csc(Cc2c(Cl)cccc2Cl)n1 | 6 µM | 40 µM | 

Row | SMILES | IC50 [1] | IC50 [2] | further results
21 | O=C(Nc1csc(CSc2ccccc2)n1)NN1CCOCC1 | 30 µM | 30 µM | 
22 | Cc1cccc(-c2nc(NC(=O)NN3CCOCC3)cs2)c1 | 30 µM | 20 µM | 
23 | O=C(Nc1csc(Cc2c(Cl)cccc2Cl)n1)NN1CCCC1 | 3 µM | 20 µM | 
24 | O=C(NOC1CCCCO1)Nc1csc(Cc2c(Cl)cccc2Cl)n1 (stereo unspecified) | 3 µM | 90 µM | 
25 | O=C(Nc1csc(-c2cccs2)n1)NN1CCOCC1 | 30 µM | 10 µM | 
26 | CNN(C)C(=O)Nc1csc(Cc2c(Cl)cccc2Cl)n1 | > 100 µM |  | 
27 | O=C(Nc1csc(CS(=O)(=O)c2ccccn2)n1)NN1CCOCC1 | 10 µM | 5 µM | 
28 | CCc1nc(NC(=O)NN2CCOCC2)cs1 | > 100 µM |  | 
29 | O=C(Nc1csc(COc2ccccc2)n1)NN1CCOCC1 | 80 µM | > 100 µM | 
30 | O=C(Nc1csc(-c2ccccc2Cl)n1)NN1CCOCC1 | 30 µM | 10 µM | 
31 | NNC(=O)Nc1csc(Cc2c(Cl)cccc2Cl)n1 | > 100 µM |  | 
32 | Cc1ccc(-c2nc(NC(=O)NN3CCOCC3)cs2)cc1 | > 100 µM |  | 
33 | CN(NC(=O)Nc1csc(Cc2c(Cl)cccc2Cl)n1)c1ccccc1 | 10 µM | 60 µM | 
34 | O=C(Nc1csc(Cc2c(Cl)cccc2Cl)n1)NN1CCCCCC1 | 10 µM | 70 µM | 
35 | O=C(NNc1ccccc1)Nc1csc(Cc2c(Cl)cccc2Cl)n1 | > 100 µM |  | 
36 | CS(=O)(=O)Cc1nc(NC(=O)NOc2ccccc2)cs1 | 6 µM | 90 µM | 
37 | COC[C@H]1CCCN1NC(=O)Nc1csc(Cc2c(Cl)cccc2Cl)n1 | > 100 µM |  | 
38 | O=C(Nc1csc(-c2ccc(Cl)cc2)n1)NN1CCOCC1 | > 100 µM |  | 
39 | Cc1cccc(-c2nc(NC(=O)NOc3ccccc3)cs2)c1 | 16 µM | > 100 µM | 
